Shown are actives, neighbours in structure and some others; about 4.8% of the full set was active somewhere.
ALR H2O2 inh: human ALR oxidase inhibition via reduced H2O2; P55789; purified ALR, DTT oxidation, H2O2 HRP-luminol luminescence; inhibition, % (no concentration beside the values); hit rate 3.8% among 290,000; AID 485317;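 active means mean replicate inhibition above about 79%, with every replicate also reaching it, limit read from the data; inconclusive means only one of the two criteria met; inactive means mean below limit and not every replicate reaching it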
Target sequence (P55789 whole entry, looked up): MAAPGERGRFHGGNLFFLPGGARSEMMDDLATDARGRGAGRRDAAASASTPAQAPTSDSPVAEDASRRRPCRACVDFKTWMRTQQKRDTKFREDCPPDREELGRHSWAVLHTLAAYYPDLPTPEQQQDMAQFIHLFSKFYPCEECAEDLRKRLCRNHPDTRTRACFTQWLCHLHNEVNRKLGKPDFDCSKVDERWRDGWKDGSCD
NALP1 inh: inhibitors of NALP1 inflammasome in yeast; S. cerevisiae NALP1/ASC/caspase-1 growth, X-gal OD620, 72 h; inhibition, % at 10 µM; hit rate 0.61% among 280,000; AID 2071; in the data active means inhibition mostly above about 24%, no sharp cut-off; inactive means mostly below about 32%
ATG4B inhibitor: inhibitors of human ATG4B cysteine protease; Q9Y4P1; ATG4B cleavage of LC3-PLA2, NBD-HPC fluorescence, 1 h; inhibition, % at 8.33 µM; hit rate 0.51% among 340,000; in the data active means inhibition above about 40%
NLRP3 yeast inh: inhibitors of NALP3 inflammasome in yeast. inhibition, % at 10 µM. Yeast reconstituted NLRP3/ASC/caspase-1, beta-gal luminescence, 24 h. hit rate 0.39% among 330,000. AID 2825;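 active means inhibition of 50% or more; inactive means inhibition below 50%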;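 further: plate controls were induced DMSO wells for no effect and uninduced yeast grown without galactose for full effect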
Calb FLC: affects C. albicans growth with fluconazole; AID 1979; C. albicans CaCi-2 (fluconazole-resistant clinical isolate) + fluconazole, Alamar Blue growth, 48 h; growth inhibition, % (test concentration not listed); hit rate 0.57% among 300,000;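 active means growth inhibition above about 58% in most replicates, limit read from the data, passing the limit was not always enough; inconclusive means exactly half the replicates above a set limit; inactive means most replicates below a set limit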;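 further: all wells also contain fluconazole at 8 µg/ml as a sub-toxic cotreatment; 0% = median of DMSO wells and 100% = median of geldanamycin control wells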
UCH37 DUB inh: human UCH37 deubiquitinating enzyme inhibition. inhibition, % (no concentration beside the values). Q9Y5K5. hit rate 0.33% among 330,000. purified proteasome/UCH37, Ub-AMC cleavage fluorescence;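 active means mean inhibition over replicate wells above about 20%, limit read from the data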;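 further: 0% = compound-free wells with enzyme and 100% = wells lacking proteasome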
Target sequence (Q9Y5K5 whole entry, looked up): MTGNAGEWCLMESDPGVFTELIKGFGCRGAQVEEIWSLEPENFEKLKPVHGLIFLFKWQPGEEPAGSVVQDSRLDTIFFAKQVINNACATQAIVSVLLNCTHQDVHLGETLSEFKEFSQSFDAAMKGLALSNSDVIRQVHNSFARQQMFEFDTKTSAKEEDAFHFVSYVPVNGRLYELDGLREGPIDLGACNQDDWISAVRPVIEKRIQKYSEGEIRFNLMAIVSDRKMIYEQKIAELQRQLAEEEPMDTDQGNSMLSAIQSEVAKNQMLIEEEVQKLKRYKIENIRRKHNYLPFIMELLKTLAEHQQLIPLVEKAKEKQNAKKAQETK
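Material: Human UCH37 enzyme supplied as purified proteasome complex | Schedule: 30 min compound-proteasome preincubation then 25 min substrate reaction, room temperature | Detection: AMC fluorescence from Ub-AMC cleavage, excitation 355 nm, emission 460 nm | Benchmarks: Wells without proteasome as full block, compound-free enzyme plus substrate as uninhibited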
An asterisk follows results filed as active; u = inconclusive; x = no result given.

SMILES | ALR H2O2 inh | NALP1 inh | ATG4B inhibitor | NLRP3 yeast inh | Calb FLC | UCH37 DUB inh
O=C(Oc1ccc(=O)n(-c2ccccc2)n1)c1ccc(Cl)cc1 | u | 2.6 | -6.2 | -3.9 | -3.3 | 5.5
N/C(Cc1ccc([N+](=O)[O-])cc1)=N\OC(=O)c1ccccc1Br | 5.3 | 68.4* | -6.3 | 19.9 | -13.7 | x
Oc1ccc(-c2[nH]nc(-c3ccccc3)c2-c2nc3ccccc3[nH]2)cc1 | 84.4* | 13.5 | 10.1 | -4.5 | 19.8 | -3.7
CCN1CCN(c2cc(C)c3cc(NC(=O)c4ccc(OC)c(OC)c4)ccc3n2)CC1 | x | 9.2 | -20.1 | 13.4 | -3.0 | -15.1
Cc1ccc2sc(NNC(=O)c3cc(-c4cccs4)nc4ccccc34)nc2c1C | 4.8 | 19.4 | x | x | -6.9 | x
CSc1nn(-c2ccc(C(=O)OC(C(=O)NC(N)=O)C(C)C)cc2)c(=S)s1 (configuration not stated) | -5.8 | 38.3* | 6.8 | 13.8 | 18.1 | 0.7
C(/C=C/c1ccccc1)=NNc1ccc2nncn2n1 | x | x | x | x | x | 11.8
CSc1cccc(NC(=O)CCC(=O)O)c1 | -6.5 | 24.8 | -1.8 | 11.2 | 2.2 | 2.7
CCSC1(SCC)N=C(N)C2(C#N)C(c3ccccc3)NC3=C(CCC3)C12C#N (configuration not stated) | 95.6* | 11.1 | -4.3 | 20.3 | 4.6 | -0.9
CC(=O)c1cc(C(=O)N2CCc3c([nH]c4ccccc34)C2C2CCCCC2)[nH]n1 (configuration not stated) | x | 9.6 | 1.1 | 5.2 | 90.9* | -6.5
Cc1ccc(N/N=C2\CCS(=O)(=O)c3sccc32)cc1 | 98.8* | -26.6 | -5.9 | 35.1 | u | x
C/C(CC1CC(COCC(C)C)OC1=O)=N\Nc1nc(-c2ccccc2)cs1 (configuration not stated) | 97.7* | 35.0 | 2.2 | 6.1 | -5.6 | x
CCn1c(=O)n(CC(=O)Nc2cc(OC)ccc2OC)c(=O)c2ccccc21 | 98.7* | 4.4 | -3.3 | 13.6 | 1.5 | 0.9
CCN1C(=O)c2ccc(C(=O)NCc3ccco3)cc2C1=O | -20.6 | 30.8* | -6.1 | 11.6 | -13.0 | x
O=C(NNc1ccccc1)C(CCO)C(=O)NNc1ccccc1 | 97.9* | 20.7 | 0.8 | 23.8 | 100.3* | 0.4
CCC(C)=NNc1nc2sc3c(c2c(=O)[nH]1)CC(C)(C)OC3 | x | x | x | x | x | 0.9
O=C(COc1ccc(Cl)c(Cl)c1)NN1C(=O)C2C(C1=O)C1C=CC2C12CC2 (configuration not stated) | 0.5 | 3.9 | -6.4 | 1.2 | -9.3 | 0.5
CC(C)C(=O)NNc1ccccc1 | 42.3 | 32.4 | 4.8 | 13.4 | 5.0 | 0.8
N#CCC(=O)NN=Cc1cc([N+](=O)[O-])ccc1N1CCOCC1 | x | x | x | x | x | 6.3
CC(=NNS(=O)(=O)c1ccc(F)cc1)c1ccc(NC(=O)c2ccc(C)o2)cc1 | x | x | x | x | x | 2.4
O=C(Nc1ccccc1)C1CC(=O)N(Cc2ccccc2)C1 (configuration not stated) | 2.0 | 0.9 | -6.7 | 13.7 | -5.1 | -0.2
Cc1cc(C=Nn2cnnc2)c(C)n1-c1cccc(Cl)c1 | x | x | x | x | x | 0.8
CCOC(=O)CNC(=O)CN1CCCN(S(=O)(=O)c2ccc(Br)s2)CC1 | -2.0 | 9.4 | -5.4 | 23.7 | x | 0.6
CNc1cc(CSC)nc(SCc2ccc(Cl)cc2Cl)n1 | -12.8 | 32.7* | -0.2 | 40.8 | -36.2 | -0.1
CCN(CC)c1ccc(NC(=O)c2ccc(Br)o2)c(C)c1 | 98.7* | -7.0 | 1.4 | 15.8 | -23.7 | 3.3
SMILES | ALR H2O2 inh | NALP1 inh | ATG4B inhibitor | NLRP3 yeast inh | Calb FLC | UCH37 DUB inh
CCc1oc2ccccc2c1C(=O)CCN1CCCCC1 | 97.1* | 49.6* | 2.9 | 33.9 | -9.8 | 1.2
CCCN(CCC)C(=S)NC(=O)c1ccc(-c2ccccc2)cc1 | 98.9* | 22.2 | 8.9 | 38.2 | -5.9 | 1.9
COc1ccc(NC2CC(=O)N(c3ccccc3)C2=O)cc1 (configuration not stated) | x | -11.1 | -3.1 | 29.1 | -17.8 | 6.2
O=S(=O)(O)c1cccc(N=Nc2c(O)ccc3ccccc23)c1 | -25.4 | x | -3.7 | 21.2 | 18.0 | 21.5*
Cc1cccc(C)c1OCC(=O)Nc1oc(-c2ccccc2)c(-c2ccccc2)c1C#N | -1.9 | x | 10.5 | -10.9 | 4.5 | -2.9
Oc1ccc(/C(Cc2ccc3ccccc3n2)=N\Nc2ccccc2)c(O)c1 | 98.5* | 10.7 | 3.5 | 19.4 | -16.3 | x
COc1cc(OC)cc(C(=O)NC(=S)NNC(=O)Cc2cccs2)c1 | 99.3* | -2.1 | -7.9 | 23.5 | 32.4 | 0.6
COc1ccc(C2C(C(=O)OC(C)C)=C(C)N=c3sc(=Cc4cccs4)c(=O)n32)cc1 (configuration not stated) | x | x | x | x | x | 3.7
CC1(C)CC2CC(C)(CN2C(=O)COC(=O)c2ccc(NC(=O)CC#N)cc2)C1 (configuration not stated) | 98.5* | x | -5.9 | 4.7 | x | 1.3

Screening results as filed in PubChem.
